Measured values as given in ChEMBL document CHEMBL4811308, “Design, synthesis and broad spectrum antibreast cancer activity of diarylindoles via induction of apoptosis in aggressive breast cancer cells” (Bioorg Med Chem, 2021).
Calls of active or inactive are those of the source. No cut-off for these calls is given here.

Key:
PC-3 = experiment: Cytotoxicity against human PC-3 cells assessed as reduction in cell viability incubated for 24 hrs by MTT assay; format: functional, cell-based; settings: PC-3, 24 h
How it was run: (§1)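 MTT viability: cells seeded at 1 × 10^4/well, grown 24 h, then exposed to a concentration range of compound for 24 h. MTT (5 mg/mL stock) added for 3 h, formazan dissolved in DMSO, absorbance read at 540 nm.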

HEK293 = experiment: Cytotoxicity against human HEK293 cells assessed as reduction in cell viability incubated for 24 hrs by MTT assay; format: cell-based; settings: HEK293, 24 h; how it was run: as §1
MDA-MB-231 [1] = experiment: Induction of cell cycle arrest in human MDA-MB-231 cells assessed as accumulation at G0/G1 phase at 2 uM incubated for 24 hrs by PI staining based flow cytometry analysis (reference value: 23.74 to 46.27 %); format: functional
MDA-MB-231 [2] = experiment: Induction of cell cycle arrest in human MDA-MB-231 cells assessed as accumulation at G2/M phase at 2 uM incubated for 24 hrs by PI staining based flow cytometry analysis (reference value: 4.35 to 19.56 %); format: functional
MDA-MB-231 [3] = experiment: Induction of cell cycle arrest in human MDA-MB-231 cells assessed as accumulation at G0/G1 phase at 4 uM incubated for 24 hrs by PI staining based flow cytometry analysis (reference value: 23.74 to 46.27 %); format: functional
MDA-MB-231 [4] = experiment: Induction of cell cycle arrest in human MDA-MB-231 cells assessed as accumulation at S phase at 4 uM incubated for 24 hrs by PI staining based flow cytometry analysis (reference value: 40.37 to 57.89 %); format: functional
MDA-MB-231 [5] = experiment: Induction of cell cycle arrest in human MDA-MB-231 cells assessed as accumulation at G0/G1 phase at 6 uM incubated for 24 hrs by PI staining based flow cytometry analysis (reference value: 23.74 to 46.27 %); format: functional
MDA-MB-231 [6] = experiment: Induction of cell cycle arrest in human MDA-MB-231 cells assessed as accumulation at G2/M phase at 6 uM incubated for 24 hrs by PI staining based flow cytometry analysis (reference value: 4.35 to 19.56 %); format: functional
MDA-MB-231 [7] = experiment: Induction of apoptosis in human MDA-MB-231 cells assessed as early apoptotic cells at 2 uM incubated for 24 hrs by annexin-V-FITC and PI staining based flow cytometry analysis (reference value: 0.28 to 4.68 %); format: functional
How it was run: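 MDA-MB-231 cells (1 × 10^6) grown 24 h in six-well plates, then treated for 24 h. Cells trypsinized, PBS-washed and stained with Annexin V-FITC/PI in binding buffer for 10 min in the dark at room temperature. Early/late apoptotic fractions quantified by flow cytometry.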

MDA-MB-231 [8] = experiment: Induction of apoptosis in human MDA-MB-231 cells assessed as necrotic cells at 2 uM incubated for 24 hrs by annexin-V-FITC and PI staining based flow cytometry analysis (reference value: 0.01 to 0.8 %); format: functional
MDA-MB-231 [9] = experiment: Induction of apoptosis in human MDA-MB-231 cells assessed as viable cells at 4 uM incubated for 24 hrs by annexin-V-FITC and PI staining based flow cytometry analysis (reference value: 95.27 to 97.16 %); format: functional; settings: read-out: Activity
MDA-MB-231 [10] = experiment: Induction of apoptosis in human MDA-MB-231 cells assessed as necrotic cells at 4 uM incubated for 24 hrs by annexin-V-FITC and PI staining based flow cytometry analysis (reference value: 0.01 to 0.8 %); format: functional
MDA-MB-231 [11] = experiment: Induction of apoptosis in human MDA-MB-231 cells assessed as late apoptotic cells at 6 uM incubated for 24 hrs by annexin-V-FITC and PI staining based flow cytometry analysis (reference value: 0.28 to 0.84 %); format: functional
MDA-MB-231 [12] = experiment: Induction of apoptosis in human MDA-MB-231 cells assessed as necrotic cells at 6 uM incubated for 24 hrs by annexin-V-FITC and PI staining based flow cytometry analysis (reference value: 0.01 to 0.8 %); format: functional
MDA-MB-231 [13] = experiment: Induction of ROS production in human MDA-MB-231 cells at 2 to 6 uM incubated for 24 hrs by DCFH-DA staining based flow cytometry analysis; format: functional, cell-based; settings: dose 2-6 µM
How it was run: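 MDA-MB-231 cells (1 × 10^6) seeded in 6-well plates for 24 h, then treated at several concentrations for 24 h. Cells trypsinized, fixed in cold methanol, stained with 30 µg/mL DCFH-DA for 30 min in the dark at room temperature, and analysed by flow cytometry.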

MDA-MB-231 [14] = experiment: Induction of autophagy in human MDA-MB-231 cells at 2 to 4 uM incubated for 24 hrs by MDC staining based fluorescence microscopic analysis; format: functional, cell-based; settings: dose 2-4 µM
How it was run: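 Autophagic vacuoles detected in MDA-MB-231 cells (1 × 10^6) seeded on cover slips for 24 h, then treated 24 h. Cells PBS-washed, stained with 0.05 mM monodansylcadaverine for 30 min in dark at room temperature, washed, and examined by fluorescence microscopy.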

MDA-MB-231 [15] = experiment: Induction in caspase-mediated apoptosis in human MDA-MB-231 cells assessed as decrease in cell viability at 2 uM incubated for 24 hrs in presence of Z-VAD-FMK by MTT assay; format: functional, cell-based
How it was run: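 MDA-MB-231 cells pretreated 2 h with 50 µM Z-VAD-FMK, then exposed to 2 µM compound for 24 h. Viability by MTT (3 h), formazan in DMSO, absorbance at 540 nm. Three independent experiments, mean ± S.E.M.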

[16] = target: Estrogen receptor beta (Homo sapiens) (UniProt Q92731); experiment: Transactivation of ERbeta (unknown origin) transfected in human MDA-MB-231 cells at 1 uM by dual luciferase receptor assay; format: cell-based
How it was run: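 MDA-MB-231 cells grown to 80-90% confluency, transfected with 500 ng of ERα (pSG5 mERα) or ERβ (pSG5-hERβ) expression vector plus pRL-SV40 Renilla for normalization, then reseeded. Cells incubated with E2 (100 nM), compound at 1 µM, or tamoxifen at 1 µM. Dual luciferase readout reported as percent normalized RLU, triplicate experiments with three replicates each.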

[17] = Toxicity in BALB/c mouse xenografted with mouse 4T1 cells assessed as survival rate at 10 to 20 mg/kg, po administered for 21 days and measured on day 21; format: organism-based; settings: in vivo, 504 h, dose 10-20 mg/kg, time 21 day
How it was run: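 Orthotopic syngeneic model: 4T1 cells (7 × 10^5) injected into mammary fat pad of six-week-old female Balb/c mice. Once tumours were measurable at one week, mice were randomized into ten groups. Compound was dissolved in ethanol, diluted in PBS, and given by oral gavage at 10 or 20 mg/kg daily for 21 days; vehicle controls. Body weight and tumour size were measured twice weekly.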

[18] = Acute toxicity in Swiss albino mouse assessed as cholesterol level at 5 mg/kg, po administered once and observed for 7 days (reference value: 122.05 +/- 8.12 mg/dl); format: organism-based; settings: in vivo, 168 h, time 7 day

Chain of Estrogen receptor beta (Homo sapiens) (Q92731 whole entry): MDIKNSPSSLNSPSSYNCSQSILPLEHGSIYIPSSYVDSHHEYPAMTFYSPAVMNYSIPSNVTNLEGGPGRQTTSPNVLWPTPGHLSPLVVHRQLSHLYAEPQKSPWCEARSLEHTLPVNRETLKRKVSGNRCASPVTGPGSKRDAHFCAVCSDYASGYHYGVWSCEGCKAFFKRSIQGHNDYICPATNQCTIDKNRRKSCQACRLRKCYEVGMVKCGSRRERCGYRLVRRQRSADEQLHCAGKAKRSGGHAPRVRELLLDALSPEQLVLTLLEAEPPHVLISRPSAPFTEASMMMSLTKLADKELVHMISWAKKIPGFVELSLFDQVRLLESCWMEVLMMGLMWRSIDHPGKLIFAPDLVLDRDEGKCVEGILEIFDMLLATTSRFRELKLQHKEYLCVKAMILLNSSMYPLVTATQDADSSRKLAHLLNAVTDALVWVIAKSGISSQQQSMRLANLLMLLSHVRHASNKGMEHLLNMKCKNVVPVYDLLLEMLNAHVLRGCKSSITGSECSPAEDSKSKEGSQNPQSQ

Row | Structure (SMILES) | IC50 (PC-3) | IC50 (HEK293) | Activity (MDA-MB-231 [1]) | Activity (MDA-MB-231 [2]) | Activity (MDA-MB-231 [3]) | Activity (MDA-MB-231 [4]) | Activity (MDA-MB-231 [5]) | Activity (MDA-MB-231 [6]) | Activity (MDA-MB-231 [7]) | Activity (MDA-MB-231 [8]) | viability at 4 µM (MDA-MB-231 [9]) | Activity (MDA-MB-231 [10]) | Activity (MDA-MB-231 [11]) | Activity (MDA-MB-231 [12]) | Activity (MDA-MB-231 [13]) | Activity (MDA-MB-231 [14]) | Activity (MDA-MB-231 [15]) | Activity [17] | Activity ([16]; filed as activator) | Activity [18] | also measured
1 | COc1ccc2c(c1)c(Cc1ccc(OCCN3CCCCC3)cc1)c(-c1cc(OC)c(OC)c(OC)c1)n2Cc1ccc(OCCN2CCCCC2)cc1 | 7.07 µM | 30.5 µM | 53.25% | 12.45% | 55.16% | 29.41% | 59.19% | 8.91% | 12.28% | 2.01% | 56% | 1.69% | 37.67% | 0.55% | Active | Active | Active | Non-Toxic |  |  | Activity [16]: inactive
2 | CCN(CC)CCOc1ccc(Cc2c(-c3cc(OC)c(OC)c(OC)c3)n(Cc3ccc(OCCN(CC)CC)cc3)c3ccc(OC)cc23)cc1 | 8.31 µM | 25.4 µM | 51.72% | 10.07% | 53.87% | 38.03% | 57.6% | 5.84% | 9.52% | 4.3% | 77.9% | 3.29% | 14.25% | 2.09% | Active | Active | Active | Non-Toxic | Active |  | 
3 | COc1ccc2c(c1)c(Cc1ccc(OCCN(C)C)cc1)c(-c1cc(OC)c(OC)c(OC)c1)n2Cc1ccc(OCCN(C)C)cc1 | 5.82 µM | 24.5 µM | 60.43% | 0.79% | 61.13% | 38.65% | 64.37% | 0% | 11.63% | 2.34% | 58.3% | 3.44% | 15.1% | 9.08% | Active | Active | inactive | Non-Toxic | Active | 112.13 mg/dL | 
4 | COc1ccc2c(c1)c(Cc1ccc(OC(C)CN(C)C)cc1)c(-c1cc(OC)c(OC)c(OC)c1)n2Cc1ccc(OC(C)CN(C)C)cc1 (stereo not drawn) | 6.72 µM | 21.8 µM | 46.32% | 12.85% | 46.54% | 40.83% | 49.36% | 8.37% | 17.38% | 3.43% | 53.2% | 3.55% | 26.15% | 7.58% | Active | Active | inactive | Non-Toxic | Active | 117.25 mg/dL | 
